Measured values as given in ChEMBL document CHEMBL4219075, “Synthesis and evaluation of novel dolastatin 10 derivatives for versatile conjugations” (Bioorg Med Chem, 2018).
Activity calls are given as the source filed them. The calls are words filed in the database; no cut-off is given here. Non-standard residues stand in square brackets, D forms with d. Residues, ends and D or L forms follow the SMILES beside them. *: point of attachment. Dolaproine = CO[C@@H]([C@@H]1CCCN1)[C@@H](C)C(=O)O; Dil = CC[C@H](C)[C@H](NC)[C@@H](CC(=O)O)OC; X1 = C[C@@H](N*)[C@@H](O)c1ccccc1; NMeV = CN[C@H](C(=O)O)C(C)C

What was measured:
[1] = tested on: L1210; test: Cytotoxicity against mouse L1210 cells after 2 days by cell titer 96 aqueous one solution based assay; type: functional; conditions: L1210, 48 h
Procedure, shortened: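 Mouse L1210 leukemia cells in RPMI-1640 + 10% heat-inactivated FBS were seeded at about 5000−50000/well and incubated overnight at 37°C, 5% CO2. Compounds were diluted in RPMI with 1% FBS and no folic acid, added at various concentrations in triplicate, and incubated 2 days. MTS was added for 1–2 h, A490 read, and survival expressed relative to untreated controls.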

[2] = organism: Sus scrofa; test: Inhibition of porcine brain tubulin polymerization measured every minute for 60 mins by absorbance spectroscopic analysis
Procedure, shortened: (§1)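 Fluorescence-based HTS kit assay run with porcine brain tubulin at about 100 µg per well in general tubulin buffer. Compound at 3, 1 or 0.3 µM final, in duplicate, added at the start. Run at 37°C for 60 min, reading OD 360 nm (emission 450 nm) each minute. Polymerization compared with buffer-treated tubulin.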

[3] = tested on: A549; test: Cytotoxicity against human A549 cells after 2 days by cell titer 96 aqueous one solution based assay; type: functional; conditions: A549, 48 h
Procedure, shortened: (§2)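 Cells (DMEM + 10% heat-inactivated FBS for SKOV-3 and A549) seeded at about 5000−50000/well and held overnight at 37°C, 5% CO2. DMSO stocks were diluted into medium with 1% FBS and no folic acid. Compounds at various concentrations were added in triplicate and incubated 2 days. MTS reagent was added for 1–2 h, absorbance read at 490 nm, and percent survival calculated versus untreated wells.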

[4] = tested on: SK-OV-3; test: Cytotoxicity against human SKOV3 cells after 2 days by cell titer 96 aqueous one solution based assay; type: functional; conditions: SK-OV-3, 48 h; procedure, shortened: as §2
[5] = Permeability of the compound at 200 umol/L after 5 hrs by PAMPA; type: ADME; conditions: read-out: permeability
Procedure, shortened: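 Compound solution in the donor (receiver-plate) wells; 20% MeOH in PBS in the pre-coated filter-plate wells. The assembly was incubated 5 h at room temperature. Donor and acceptor concentrations were measured by LC-MS. Permeability was calculated from filter area 0.3 cm², donor 0.32 mL, acceptor 0.2 mL, t = 18,000 s and equilibrium concentration.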

[6] = organism: Sus scrofa; test: Inhibition of porcine brain tubulin polymerization at 0.3 to 3 uM measured every minute for 60 mins by absorbance spectroscopic analysis; procedure, shortened: as §1
[7] = Ratio of IC50 for human SKOV3 cells to IC50 for porcine brain tubulin polymerization

**Q.** For `CC[C@H](C)[C@@H]([C@@H](CC(=O)N1CCC[C@H]1[C@H](OC)[C@@H](C)C(=O)N[C@@H](Cc1ccccc1)c1nc(C(=O)NCCO)cs1)OC)N(C)C(=O)[C@@H](NC(=O)[C@H](C(C)C)N(C)C)C(C)C`, which IC50 [1] is on record?
**A.** 28 nM

**Q.** And the inhibition [2]?
**A.** Active

**Q.** And the IC50 [3]?
**A.** 1.7 nM

**Q.** And the IC50 [4]?
**A.** 4.7 nM

**Q.** And the Papp at 5 h, 200 µM [5]?
**A.** 0.02 ×10⁻⁶ cm/s

**Q.** With `CC[C@H](C)[C@@H]([C@@H](CC(=O)N1CCC[C@H]1[C@H](OC)[C@@H](C)C(=O)N[C@@H](Cc1ccccc1)c1nc(C(=O)N(C)CCNC)cs1)OC)N(C)C(=O)[C@@H](NC(=O)[C@H](C(C)C)N(C)C)C(C)C` as the compound, how does the IC50 [1] read?
**A.** 14 nM

**Q.** And the inhibition [2]?
**A.** Active

**Q.** What about the IC50 [3] of the same compound?
**A.** 1.9 nM

**Q.** What about the IC50 [4] of the same compound?
**A.** 0.19 nM

**Q.** What about the Papp at 5 h, 200 µM [5] of the same compound?
**A.** < 0.001 ×10⁻⁶ cm/s

**Q.** With `CC[C@H](C)[C@@H]([C@@H](CC(=O)N1CCC[C@H]1[C@H](OC)[C@@H](C)C(=O)N[C@@H](Cc1ccccc1)c1nc(C(=O)NCCc2ccc(N)cc2)cs1)OC)N(C)C(=O)[C@@H](NC(=O)[C@H](C(C)C)N(C)C)C(C)C` as the compound, how does the IC50 [1] read?
**A.** 4.1 nM

**Q.** What about the inhibition [6] of the same compound?
**A.** Active

**Q.** What about the “Ratio IC50” value [7] of the same compound?
**A.** >30

**Q.** What about the IC50 [3] of the same compound?
**A.** 1.1 nM

**Q.** What about the IC50 [4] of the same compound?
**A.** 0.27 nM

**Q.** And the Papp at 5 h, 200 µM [5]?
**A.** 0.3 ×10⁻⁶ cm/s

**Q.** With `CCOC(=O)c1csc([C@H](Cc2ccccc2)NC(=O)[C@H](C)[C@@H](OC)[C@@H]2CCCN2C(=O)C[C@@H](OC)[C@H]([C@@H](C)CC)N(C)C(=O)[C@@H](NC(=O)[C@H](C(C)C)N(C)C)C(C)C)n1` as the compound, how does the inhibition [2] read?
**A.** Active

**Q.** And the IC50 [4]?
**A.** 0.024 nM

**Q.** And the Papp at 5 h, 200 µM [5]?
**A.** 3.2 ×10⁻⁶ cm/s

**Q.** For `CC[C@H](C)[C@@H]([C@@H](CC(=O)N1CCC[C@H]1[C@H](OC)[C@@H](C)C(=O)N[C@@H](Cc1ccccc1)c1nc(C(=O)OCCS)cs1)OC)N(C)C(=O)[C@@H](NC(=O)[C@H](C(C)C)N(C)C)C(C)C`, which IC50 [1] is on record?
**A.** 14 nM

**Q.** What about the inhibition [2] of the same compound?
**A.** Active

**Q.** What about the IC50 [3] of the same compound?
**A.** 6.9 nM

**Q.** And the IC50 [4]?
**A.** 0.13 nM

**Q.** What about the Papp at 5 h, 200 µM [5] of the same compound?
**A.** 0.005 ×10⁻⁶ cm/s

**Q.** Which results are given for `CC[C@H](C)[C@@H]([C@@H](CC(=O)N1CCC[C@H]1[C@H](OC)[C@@H](C)C(=O)N[C@@H](Cc1ccccc1)c1nc(C(=O)N(C)CCO)cs1)OC)N(C)C(=O)[C@@H](NC(=O)[C@H](C(C)C)N(C)C)C(C)C`?
**A.** IC50 [1]: 8.5 nM; inhibition [2]: Active; IC50 [3]: 1.6 nM; IC50 [4]: 1.5 nM; Papp at 5 h, 200 µM [5]: 0.077 ×10⁻⁶ cm/s

**Q.** What does the source list for `CC[C@H](C)[C@@H]([C@@H](CC(=O)N1CCC[C@H]1[C@H](OC)[C@@H](C)C(=O)N[C@@H](Cc1ccccc1)c1nc(C(=O)N(C)CCS)cs1)OC)N(C)C(=O)[C@@H](NC(=O)[C@H](C(C)C)N(C)C)C(C)C`?
**A.** IC50 [1]: 7 nM; inhibition [2]: Active; IC50 [3]: 1.2 nM; IC50 [4]: 1.1 nM; Papp at 5 h, 200 µM [5]: 1.1 ×10⁻⁶ cm/s

**Q.** With `CC[C@H](C)[C@@H]([C@@H](CC(=O)N1CCC[C@H]1[C@H](OC)[C@@H](C)C(=O)N[C@@H](Cc1ccccc1)c1nc(C(=O)NCCS)cs1)OC)N(C)C(=O)[C@@H](NC(=O)[C@H](C(C)C)N(C)C)C(C)C` as the compound, how does the IC50 [1] read?
**A.** 31 nM

**Q.** And the inhibition [2]?
**A.** Active

**Q.** What about the IC50 [3] of the same compound?
**A.** 1.9 nM

**Q.** What about the IC50 [4] of the same compound?
**A.** 0.44 nM

**Q.** And the Papp at 5 h, 200 µM [5]?
**A.** 1.1 ×10⁻⁶ cm/s

**Q.** With `CC[C@H](C)[C@@H]([C@@H](CC(=O)N1CCC[C@H]1[C@H](OC)[C@@H](C)C(=O)N[C@@H](Cc1ccccc1)c1nc(C(=O)NCCN)cs1)OC)N(C)C(=O)[C@@H](NC(=O)[C@H](C(C)C)N(C)C)C(C)C` as the compound, how does the IC50 [1] read?
**A.** > 50 nM

**Q.** What about the inhibition [6] of the same compound?
**A.** Active

**Q.** And the “Ratio IC50” value [7]?
**A.** >30

**Q.** And the IC50 [3]?
**A.** > 10 nM

**Q.** What about the IC50 [4] of the same compound?
**A.** > 10 nM

**Q.** What about the Papp at 5 h, 200 µM [5] of the same compound?
**A.** 0.056 ×10⁻⁶ cm/s

**Q.** Which IC50 [1] does the source give for `CC[C@H](C)[C@@H]([C@@H](CC(=O)N1CCC[C@H]1[C@H](OC)[C@@H](C)C(=O)N[C@@H](Cc1ccccc1)c1nc(C(=O)NCCc2ccc(O)cc2)cs1)OC)N(C)C(=O)[C@@H](NC(=O)[C@H](C(C)C)N(C)C)C(C)C` here?
**A.** 5.6 nM

**Q.** And the inhibition [2]?
**A.** Active

**Q.** What about the IC50 [3] of the same compound?
**A.** 1.3 nM

**Q.** What about the IC50 [4] of the same compound?
**A.** 0.37 nM

**Q.** And the Papp at 5 h, 200 µM [5]?
**A.** 0.36 ×10⁻⁶ cm/s

**Q.** With `CC[C@H](C)[C@@H]([C@@H](CC(=O)N1CCC[C@H]1[C@H](OC)[C@@H](C)C(=O)N[C@@H](Cc1ccccc1)c1nc(C(=O)NCCNC)cs1)OC)N(C)C(=O)[C@@H](NC(=O)[C@H](C(C)C)N(C)C)C(C)C` as the compound, how does the IC50 [1] read?
**A.** 27 nM

**Q.** What about the inhibition [2] of the same compound?
**A.** Active

**Q.** What about the IC50 [3] of the same compound?
**A.** 9.9 nM

**Q.** What about the IC50 [4] of the same compound?
**A.** > 10 nM

**Q.** What about the Papp at 5 h, 200 µM [5] of the same compound?
**A.** 0.004 ×10⁻⁶ cm/s

**Q.** For `CC[C@H](C)[C@@H]([C@@H](CC(=O)N1CCC[C@H]1[C@H](OC)[C@@H](C)C(=O)N[C@@H](Cc1ccccc1)c1nc(C(=O)OCCO)cs1)OC)N(C)C(=O)[C@@H](NC(=O)[C@H](C(C)C)N(C)C)C(C)C`, which IC50 [1] is on record?
**A.** 4.7 nM

**Q.** What about the inhibition [2] of the same compound?
**A.** Active

**Q.** And the IC50 [3]?
**A.** 1.8 nM

**Q.** And the IC50 [4]?
**A.** 0.086 nM

**Q.** And the Papp at 5 h, 200 µM [5]?
**A.** 0.04 ×10⁻⁶ cm/s

**Q.** With `CC[C@H](C)[C@@H]([C@@H](CC(=O)N1CCC[C@H]1[C@H](OC)[C@@H](C)C(=O)N[C@@H](Cc1ccccc1)c1nc(C(=O)OCCN)cs1)OC)N(C)C(=O)[C@@H](NC(=O)[C@H](C(C)C)N(C)C)C(C)C` as the compound, how does the IC50 [1] read?
**A.** 29 nM

**Q.** What about the inhibition [2] of the same compound?
**A.** Active

**Q.** What about the IC50 [3] of the same compound?
**A.** 0.83 nM

**Q.** What about the IC50 [4] of the same compound?
**A.** 0.85 nM

**Q.** What about the Papp at 5 h, 200 µM [5] of the same compound?
**A.** 0.007 ×10⁻⁶ cm/s

**Q.** For `CC[C@H](C)[C@@H]([C@@H](CC(=O)N1CCC[C@H]1[C@H](OC)[C@@H](C)C(=O)N[C@@H](Cc1ccccc1)c1nc(C(=O)N(C)CCN)cs1)OC)N(C)C(=O)[C@@H](NC(=O)[C@H](C(C)C)N(C)C)C(C)C`, which IC50 [1] is on record?
**A.** 12 nM

**Q.** And the inhibition [2]?
**A.** Active

**Q.** And the IC50 [3]?
**A.** 0.81 nM

**Q.** And the IC50 [4]?
**A.** 0.56 nM

**Q.** What about the Papp at 5 h, 200 µM [5] of the same compound?
**A.** 0.072 ×10⁻⁶ cm/s

**Q.** With `CCNC(=O)c1csc([C@H](Cc2ccccc2)NC(=O)[C@H](C)[C@@H](OC)[C@@H]2CCCN2C(=O)C[C@@H](OC)[C@H]([C@@H](C)CC)N(C)C(=O)[C@@H](NC(=O)[C@H](C(C)C)N(C)C)C(C)C)n1` as the compound, how does the IC50 [1] read?
**A.** 6.5 nM

**Q.** And the inhibition [2]?
**A.** Active

**Q.** And the IC50 [3]?
**A.** 0.74 nM

**Q.** And the IC50 [4]?
**A.** 0.55 nM

**Q.** And the Papp at 5 h, 200 µM [5]?
**A.** 1.7 ×10⁻⁶ cm/s

**Q.** With `CC[C@H](C)[C@@H]([C@@H](CC(=O)N1CCC[C@H]1[C@H](OC)[C@@H](C)C(=O)N[C@H](C)[C@@H](O)c1ccccc1)OC)N(C)C(=O)[C@@H](NC(=O)[C@@H](NC)C(C)C)C(C)C` (H-[NMeV]V[Dil][Dolaproine]-X1) as the compound, how does the IC50 [1] read?
**A.** 2.1 nM

**Q.** What about the IC50 [3] of the same compound?
**A.** 1.3 nM

**Q.** What about the IC50 [4] of the same compound?
**A.** 0.66 nM

**Q.** What about the Papp at 5 h, 200 µM [5] of the same compound?
**A.** 0.079 ×10⁻⁶ cm/s
